Assay results taken from ChEMBL document CHEMBL3792366, “Role of disulfide linkage in action of bis(dialkylaminethiocarbonyl)disulfides as potent double-Edged microbicidal spermicide: Design, synthesis and biology” (Eur J Med Chem, 2016).
Converted amounts (≈) assume the structure as drawn. The source made the active and inactive calls. The calls are words filed in the database; no cut-off is given here.

Assays:
Sporothrix schenckii = assay: Antifungal activity against Sporothrix schenckii after 48 hrs by broth microdilution method; assay type: functional
Method in brief: (§1)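 NCCLS broth microdilution in RPMI 1640 buffered with MOPS; starting inoculum 1–5 × 10^3 CFU/mL; plates incubated at 35 °C; MIC read after 48 h.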

Cryptococcus neoformans = assay: Antifungal activity against Cryptococcus neoformans after 48 hrs by broth microdilution method; assay type: functional; method in brief: as §1
Trichomonas vaginalis [1] = assay: Antitrichomonas activity against metronidazole-susceptible Trichomonas vaginalis in sc dosed mouse assessed as pustule formation at 5 ug administered daily measured after 5 days (reference value: 109 mm'2); assay type: functional
[2] = Selectivity index, ratio of IC50 for Lactobacillus jensenii ATCC 25258 to MIC for trophozoite stage of Trichomonas vaginalis clinical isolate
Trichomonas vaginalis [3] = assay: Antitrichomonas activity against Trichomonas vaginalis assessed as reduction in free thiol levels in parasite membrane at MIC after 24 hrs by fluorescence microscopy; assay type: functional, organism-based
[4] = Toxicity in Lactobacillus jensenii ATCC 25258 after 72 hrs
Candida parapsilosis = assay: Antifungal activity against Candida parapsilosis ATCC 22019 after 48 hrs by broth microdilution method; assay type: functional; conditions: Lodderomyces parapsilosis, ATCC 22019, 48 h; method in brief: as §1
[5] = Spermicidal activity in human sperms assessed as motility measured within 30 secs by phase contrast microscopy; assay type: functional, Sperm
Method in brief: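 Liquefied human semen (0.05 mL) was added to 0.25 mL test solution and vortexed 10 s at low speed. Motile sperm were scored visually under phase contrast in five fields within 30 s; assays in triplicate; MEC = minimum effective concentration.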

[6] = system: Trichophyton mentagrophytes; assay: Antifungal activity against Trichophyton mentagrophytes after 48 hrs by broth microdilution method; assay type: functional; method in brief: as §1
Trichomonas vaginalis [7] = assay: Potency index, ratio of metronidazole MIC to compound MIC for metronidazole-resistant trophozoite stage of Trichomonas vaginalis ATCC 50143; assay type: functional
Trichomonas vaginalis [8] = assay: Antitrichomonas activity against metronidazole-resistant trophozoite stage of Trichomonas vaginalis ATCC 50143 assessed as cell viability under anaerobic condition after 48 hrs by trypan blue exclusion assay; assay type: functional; conditions: ATCC 50143, 48 h
Method in brief: (§2)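 Log-phase T. vaginalis grown in TYM with 10% FCS, vitamin mix and penicillin/streptomycin at 37 °C. Compounds were made as 100 µg/mL DMSO stocks and serially diluted in TYM down to 0.1 µg/mL; DMSO/TYM served as vehicle. Parasites were incubated anaerobically at 37 °C, and viability was checked by trypan blue exclusion from 3 to 48 h. MIC = lowest concentration killing all cells by 48 h; each test was repeated three times.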

[9] = Selectivity index, ratio of IC50 for Lactobacillus jensenii ATCC 25258 to MIC for metronidazole resistant trophozoite stage of Trichomonas vaginalis ATCC 50143
HeLa = assay: Cytotoxicity against human HeLa cells after 5 hrs by lactate dehydrogenase release assay; assay type: cell-based
Method in brief: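 HeLa cells were seeded at 2×10^4/well in triplicate and grown 24 h at 37 °C in 5% CO2. The DMEM was then replaced with medium holding serially diluted compound, and plates were incubated 5 h. LDH release in the supernatant was measured colorimetrically at 490 nm, and IC50 was derived from it.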

Trichomonas vaginalis [10] = assay: Antitrichomonas activity against metronidazole-susceptible Trichomonas vaginalis in sc dosed mouse assessed as pustule formation at 5 ug administered daily measured after 7 days (reference value: 190 mm'2); assay type: functional
Trichomonas vaginalis [11] = assay: Antitrichomonas activity against metronidazole-susceptible Trichomonas vaginalis in sc dosed mouse assessed as spleen weight at 5 ug administered daily measured after 7 days (reference value: 0.59 g); assay type: functional
Trichomonas vaginalis [12] = assay: Antitrichomonas activity against trophozoite stage of Trichomonas vaginalis clinical isolate assessed as cell viability under anaerobic condition after 48 hrs by trypan blue exclusion assay; assay type: functional; method in brief: as §2
Candida albicans = assay: Antifungal activity against Candida albicans after 48 hrs by broth microdilution method; assay type: functional; method in brief: as §1
Oryctolagus cuniculus [13] = assay: In vivo spermicidal activity in Belgian rabbit assessed as decrease in pregnancy rate at 25 mg via intravaginal instillation measured 30 to 34 days post gestation period; assay type: functional
Method in brief: (§3)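 Young adult female Belgian rabbits. Compound was blended into K-Y Jelly, with plain jelly for controls. Two mL of jelly was instilled 10–12 cm deep into the vagina by catheter, with the animal supine.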

Oryctolagus cuniculus [14] = assay: In vivo spermicidal activity in Belgian rabbit assessed as decrease in litter size at 10 mg via intravaginal instillation measured 30 to 34 days post gestation period; assay type: functional; set-up: scale not given: the % may be the effect or the level left; method in brief: as §3
Oryctolagus cuniculus [15] = assay: In vivo spermicidal activity in Belgian rabbit assessed as decrease in pregnancy rate at 50 mg via intravaginal instillation measured 30 to 34 days post gestation period; assay type: functional; method in brief: as §3
Oryctolagus cuniculus [16] = assay: In vivo spermicidal activity in Belgian rabbit assessed as decrease in litter size at 50 mg via intravaginal instillation measured 30 to 34 days post gestation period; assay type: functional; set-up: scale not given: the % may be the effect or the level left; method in brief: as §3
Oryctolagus cuniculus [17] = assay: In vivo spermicidal activity in Belgian rabbit assessed as decrease in pregnancy rate administered via intravaginal instillation measured 30 to 34 days post gestation period; assay type: functional, organism-based; method in brief: as §3
Oryctolagus cuniculus [18] = assay: In vivo spermicidal activity in Belgian rabbit assessed as decrease in litter size at 25 mg via intravaginal instillation measured 30 to 34 days post gestation period; assay type: functional; set-up: scale not given: the % may be the effect or the level left; method in brief: as §3
Oryctolagus cuniculus [19] = assay: In vivo spermicidal activity in Belgian rabbit assessed as decrease in pregnancy rate at 10 mg via intravaginal instillation measured 30 to 34 days post gestation period; assay type: functional; method in brief: as §3
Trichomonas vaginalis [20] = assay: Selectivity ratio of MIC for metronidazole-resistant trophozoite stage of Trichomonas vaginalis ATCC 50143 to MIC for metronidazole-susceptible trophozoite stage of Trichomonas vaginalis; assay type: functional
Oryctolagus cuniculus [21] = assay: In vivo spermicidal activity in Belgian rabbit assessed as decrease in pregnancy rate at 20 mg via intravaginal instillation measured 30 to 34 days post gestation period; assay type: functional; method in brief: as §3
Oryctolagus cuniculus [22] = assay: In vivo spermicidal activity in Belgian rabbit assessed as decrease in pregnancy rate at 15 mg via intravaginal instillation measured 30 to 34 days post gestation period; assay type: functional; method in brief: as §3
Oryctolagus cuniculus [23] = assay: In vivo spermicidal activity in Belgian rabbit assessed as decrease in litter size at 20 mg via intravaginal instillation measured 30 to 34 days post gestation period; assay type: functional; set-up: scale not given: the % may be the effect or the level left; method in brief: as §3
Sperm = assay: Spermicidal activity in human sperm assessed as decrease in free thiol levels in sperm membrane at MEC after 15 mins by mBBr dye based fluorescence microscopy; assay type: functional, cell membranes
Method in brief: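 Semen (0.5 mL) was incubated with 2.5 mL of compound at MEC, or saline, for 15 min at room temperature. Sperm were pelleted at 700×g, washed in PBS and labelled with 0.5 mM (final) mBBr for 15 min in the dark. After washing, cells were imaged by epifluorescence (UV1A filter) at equal exposure times.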

Oryctolagus cuniculus [24] = assay: In vivo spermicidal activity in Belgian rabbit assessed as decrease in litter size at 15 mg via intravaginal instillation measured 30 to 34 days post gestation period; assay type: functional; set-up: scale not given: the % may be the effect or the level left; method in brief: as §3

| SMILES | MIC (Sporothrix schenckii) [µM] | MIC (Cryptococcus neoformans) [µM] | Activity (Trichomonas vaginalis [1]) [mm2] | Selectivity Index [2] | IC50 [4] [µM] | MIC (Candida parapsilosis) [µM] | MEC [5] [%] | MIC [6] [µM] | Ratio (Trichomonas vaginalis [7]) | MIC (Trichomonas vaginalis [8]) [µM] | Selectivity Index [9] | IC50 (HeLa) [µM] | Activity (Trichomonas vaginalis [10]) [mm2] | Activity (Trichomonas vaginalis [11]) [g] | MIC (Trichomonas vaginalis [12]) [µM] | MIC (Candida albicans) [µM] | also measured |
| --- | --- | --- | --- | --- | --- | --- | --- | --- | --- | --- | --- | --- | --- | --- | --- | --- | --- |
| CN(C)C(=S)SSC(=S)N(C)C [THIRAM] | 51.8 (≈ 12.5 µg/mL) | 3.2 (≈ 0.769 µg/mL) | 15 | 188 | 8390 | 51.8 (≈ 12.5 µg/mL) | 0.01 | 6.5 (≈ 1.56 µg/mL) | 16 | 12.9 (≈ 3.1 µg/mL) | 188 | 2430 | 4.45 | 0.3 | 12.9 (≈ 3.1 µg/mL) | 6.5 (≈ 1.56 µg/mL) | Activity (Trichomonas vaginalis [3]): Active |
| C=CCN1CCN(C(=S)SSC(=S)N2CCN(CC=C)CC2)CC1 | > 124 | > 124 | – | 86 | 3610 | 124 (≈ 49.9 µg/mL) | 0.001 | 124 (≈ 49.9 µg/mL) | 2 | 62 (≈ 25 µg/mL) | 21 | 1340 | – | – | 15.5 (≈ 6.24 µg/mL) | 62 (≈ 25 µg/mL) | – |
| S=C(SCCN1CCCC1)N1CCN(C(=S)SSC(=S)N2CCN(C(=S)SCCN3CCCC3)CC2)CC1 | 74.7 (≈ 50 µg/mL) | 74.7 (≈ 50 µg/mL) | – | 58 | 6080 | 74.7 (≈ 50 µg/mL) | 0.002 | 74.7 (≈ 50 µg/mL) | – | > 149 | > 18 | 2740 | – | – | 46.7 (≈ 31.2 µg/mL) | 74.7 (≈ 50 µg/mL) | – |
| CCOC(=O)N1CCN(C(=S)SSC(=S)N2CCN(C(=O)OCC)CC2)CC1 | 107 (≈ 49.8 µg/mL) | 26.7 (≈ 12.5 µg/mL) | – | – | – | 53.4 (≈ 24.9 µg/mL) | 1 | 107 (≈ 49.8 µg/mL) | 8 | 13.3 (≈ 6.21 µg/mL) | – | – | – | – | 13.3 (≈ 6.21 µg/mL) | 53.4 (≈ 24.9 µg/mL) | – |
| N#CCCCN1CCN(C(=S)SSC(=S)N2CCN(CCCC#N)CC2)CC1 | 109 (≈ 49.8 µg/mL) | > 109 | 15 | 368 | 6110 | > 109 | 0.001 | 109 (≈ 49.8 µg/mL) | 16 | 6.8 (≈ 3.11 µg/mL) | 368 | 2510 | 5.75 | 0.3 | 6.8 (≈ 3.11 µg/mL) | > 109 | Activity (Trichomonas vaginalis [3]): Active; Efficacy (Oryctolagus cuniculus [13]): 100%; Activity (Oryctolagus cuniculus [14]): 90%; Efficacy (Oryctolagus cuniculus [15]): 100%; Activity (Oryctolagus cuniculus [16]): 100%; Activity (Oryctolagus cuniculus [17]): Dose-dependent effect; Activity (Oryctolagus cuniculus [18]): 100%; Efficacy (Oryctolagus cuniculus [19]): 85.7% |
| S=C(SSC(=S)N1CCCC1)N1CCCC1 [BIS(PYRROLIDINYLTHIOCARBONYL)DISULFIDE] | 21.3 (≈ 6.23 µg/mL) | 2.6 (≈ 0.761 µg/mL) | – | – | – | 21.3 (≈ 6.23 µg/mL) | 1 | 10.6 (≈ 3.1 µg/mL) | 16 | 10.6 (≈ 3.1 µg/mL) | – | – | – | – | 10.6 (≈ 3.1 µg/mL) | 10.6 (≈ 3.1 µg/mL) | – |
| S=C(SSC(=S)N1CCN(CCN2CCOCC2)CC1)N1CCN(CCN2CCOCC2)CC1 | 91 (≈ 49.9 µg/mL) | > 91 | – | 7 | 6480 | > 91 | 0.005 | 91 (≈ 49.9 µg/mL) | 2 | 45.5 (≈ 25 µg/mL) | 3 | 169 | – | – | 22.7 (≈ 12.5 µg/mL) | > 91 | – |
| CN(Cc1ccccc1)C(=S)SSC(=S)N(C)Cc1ccccc1 | 31.8 (≈ 12.5 µg/mL) | 7.9 (≈ 3.1 µg/mL) | – | – | – | > 127 | >1 | 63.6 (≈ 25 µg/mL) | 4 | 31.8 (≈ 12.5 µg/mL) | – | – | – | – | 7.9 (≈ 3.1 µg/mL) | 31.8 (≈ 12.5 µg/mL) | Selectivity ratio (Trichomonas vaginalis [20]): 4 |
| Cc1ncc([N+](=O)[O-])n1CCO [METRONIDAZOLE] | – | – | 15 | – | – | – | – | – | – | 292 (≈ 50 µg/mL) | – | – | 7.59 | 0.5 | 11.6 (≈ 1.99 µg/mL) | – | Selectivity ratio (Trichomonas vaginalis [20]): 25 |
| CCCCN1CCN(C(=S)SSC(=S)N2CCN(CCCC)CC2)CC1 | 114 (≈ 49.6 µg/mL) | 114 (≈ 49.6 µg/mL) | – | 25 | 832 | 57.4 (≈ 25 µg/mL) | 0.001 | 114 (≈ 49.6 µg/mL) | 4 | 28.7 (≈ 12.5 µg/mL) | 12 | 359 | – | – | 14.3 (≈ 6.22 µg/mL) | 57.4 (≈ 25 µg/mL) | Efficacy (Oryctolagus cuniculus [21]): 50%; Efficacy (Oryctolagus cuniculus [22]): 62.5%; Activity (Oryctolagus cuniculus [14]): 67%; Activity (Oryctolagus cuniculus [17]): Dose-dependent effect; Efficacy (Oryctolagus cuniculus [19]): 37.5%; Activity (Oryctolagus cuniculus [23]): 76%; Activity (Sperm): Active; Activity (Oryctolagus cuniculus [24]): 74% |
